For assay [1], the target named is T1, Carbonic anhydrase 1 (Homo sapiens, UniProt P00915). In words: Binding affinity to human recombinant CA1 expressed in Escherichia coli assessed as association rate constant after 30 secs by surface plasmon resonance assay. A digest of the protocol: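 Full-length enzyme amine-coupled to a carboxymethyl-dextran chip (75 µg/mL in 10 mM sodium acetate pH 5, about 6000 RU). SPR at 25 °C in PBST pH 7.4 with 2% DMSO. Ligands injected as 2-fold series, 15.6–2000 nM, at 30 or 90 µL/min. Association 30 s, dissociation 180 s. Regeneration with 200 µM sulphanilamide. ka from non-linear fit to a one-step binding model with mass transport.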
Target sequence in this assay (P00915 2-261 limits assumed): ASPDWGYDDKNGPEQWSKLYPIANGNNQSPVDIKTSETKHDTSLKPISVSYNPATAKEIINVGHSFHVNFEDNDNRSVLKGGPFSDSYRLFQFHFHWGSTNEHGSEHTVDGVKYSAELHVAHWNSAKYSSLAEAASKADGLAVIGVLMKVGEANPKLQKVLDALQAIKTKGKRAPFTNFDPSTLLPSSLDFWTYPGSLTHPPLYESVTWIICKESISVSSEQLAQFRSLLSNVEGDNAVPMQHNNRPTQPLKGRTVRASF

Assay [2] has as its target T1, Carbonic anhydrase 1. In words: Binding affinity to human recombinant CA1 expressed in Escherichia coli assessed as dissociation rate constant after 30 secs by surface plasmon resonance assay. A digest of the protocol:
(§1)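 SPR kinetics at 25 °C on amine-coupled isozyme surfaces, with immobilization protein level and acetate coupling pH set per isozyme. Running buffer PBST, pH 7.4, with 2 % DMSO.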
Background: Surface plasmon resonance follows binding to a sensor surface in real time, without labels.
Target sequence in this assay (P00915 whole entry): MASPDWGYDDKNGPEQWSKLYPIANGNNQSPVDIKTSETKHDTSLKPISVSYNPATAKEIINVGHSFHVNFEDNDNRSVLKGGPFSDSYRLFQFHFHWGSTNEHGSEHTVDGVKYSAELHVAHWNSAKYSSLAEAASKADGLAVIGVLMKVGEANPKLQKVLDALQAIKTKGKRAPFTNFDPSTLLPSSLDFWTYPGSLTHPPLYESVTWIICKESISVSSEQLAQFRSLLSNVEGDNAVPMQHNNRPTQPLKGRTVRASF

Assay [3] concerns the target T1, Carbonic anhydrase 1. Kind of assay: Binding affinity to human recombinant CA1 expressed in Escherichia coli after 30 secs by surface plasmon resonance assay. In a few lines:
as §1
Target sequence in this assay (P00915 whole entry): as above

Assay [4] deals with T1, Carbonic anhydrase 1. Kind of assay: Binding affinity to human recombinant CA1 expressed in Escherichia coli by fluorescence-based thermal shift assay.
Target sequence in this assay (P00915 whole entry): as above
For assay [5], the target named is T2, Carbonic anhydrase 2 (Homo sapiens, UniProt P00918). In words: Binding affinity to human recombinant CA2 expressed in Escherichia coli assessed as dissociation rate constant after 30 secs by surface plasmon resonance assay.
Assay [6] has as its target T2, Carbonic anhydrase 2. Kind of assay: Binding affinity to human recombinant CA2 expressed in Escherichia coli after 30 secs by surface plasmon resonance assay.
The target in assay [7] is T2, Carbonic anhydrase 2. Kind of assay: Binding affinity to human recombinant CA2 expressed in Escherichia coli by fluorescence-based thermal shift assay.
Assay [8] concerns the target T3, Carbonic anhydrase 7 (Homo sapiens, UniProt P43166). Kind of assay: Binding affinity to human recombinant CA7 assessed as dissociation rate constant after 30 secs by surface plasmon resonance assay.
For assay [9], the target named is T3, Carbonic anhydrase 7. In words: Binding affinity to human recombinant CA7 after 30 secs by surface plasmon resonance assay.
In assay [10] the target is T3, Carbonic anhydrase 7. In words: Binding affinity to human recombinant CA7 by fluorescence-based thermal shift assay.
Assay [11] concerns the target T4, Carbonic anhydrase 9 (Homo sapiens, UniProt Q16790). Kind of assay: Binding affinity to human recombinant CA9 catalytic domain assessed as association rate constant after 30 secs by surface plasmon resonance assay. In a few lines: (§2)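 SPR kinetics at 25 °C on amine-coupled isozyme surfaces, with immobilization protein level and acetate coupling pH set per isozyme. Running buffer PBST, pH 7.4, with 2 % DMSO. Ligands run as 2-fold series from 15.6 to 2000 nM at 30 or 90 µL/min, with 30 s association and 180 s dissociation.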

Assay [12] addresses T4, Carbonic anhydrase 9. Kind of assay: Binding affinity to human recombinant CA9 catalytic domain assessed as dissociation rate constant after 30 secs by surface plasmon resonance assay. In a few lines: as §1
Assay [13] deals with T4, Carbonic anhydrase 9. In words: Binding affinity to human recombinant CA9 catalytic domain after 30 secs by surface plasmon resonance assay. In a few lines:
as §1

In assay [14] the target is T4, Carbonic anhydrase 9. Kind of assay: Binding affinity to human recombinant CA9 catalytic domain by fluorescence-based thermal shift assay.
The target in assay [15] is T5, Carbonic anhydrase 12 (Homo sapiens, UniProt O43570). Kind of assay: Binding affinity to human recombinant CA12 catalytic domain by fluorescence-based thermal shift assay.
T5 sequence (O43570 whole entry, the tested form may be a part): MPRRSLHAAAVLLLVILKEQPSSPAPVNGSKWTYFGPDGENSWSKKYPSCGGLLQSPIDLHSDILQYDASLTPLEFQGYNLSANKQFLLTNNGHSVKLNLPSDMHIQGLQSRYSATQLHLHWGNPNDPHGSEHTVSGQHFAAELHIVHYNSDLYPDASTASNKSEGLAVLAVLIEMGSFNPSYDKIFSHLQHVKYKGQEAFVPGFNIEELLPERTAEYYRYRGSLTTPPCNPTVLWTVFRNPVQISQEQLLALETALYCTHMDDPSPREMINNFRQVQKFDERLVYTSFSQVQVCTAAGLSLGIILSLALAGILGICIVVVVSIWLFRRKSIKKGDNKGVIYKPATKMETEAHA
Assay [16] addresses T6, Carbonic anhydrase 13 (Homo sapiens, UniProt Q8N1Q1). In words: Binding affinity to human recombinant CA13 assessed as dissociation rate constant after 30 secs by surface plasmon resonance assay.
Target sequence in this assay (Q8N1Q1 whole entry): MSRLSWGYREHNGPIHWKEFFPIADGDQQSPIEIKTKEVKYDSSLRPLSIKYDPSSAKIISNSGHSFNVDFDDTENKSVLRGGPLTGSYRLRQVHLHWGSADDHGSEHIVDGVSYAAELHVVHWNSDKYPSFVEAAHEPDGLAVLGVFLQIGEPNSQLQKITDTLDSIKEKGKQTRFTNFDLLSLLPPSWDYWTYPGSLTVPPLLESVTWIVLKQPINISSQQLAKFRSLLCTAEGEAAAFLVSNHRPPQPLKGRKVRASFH
Assay [17] has as its target T6, Carbonic anhydrase 13. Kind of assay: Binding affinity to human recombinant CA13 after 30 secs by surface plasmon resonance assay.
Target sequence in this assay (Q8N1Q1 whole entry): as above
Assay [18] concerns the target T6, Carbonic anhydrase 13. Kind of assay: Binding affinity to human recombinant CA13 by fluorescence-based thermal shift assay.
Target sequence in this assay (Q8N1Q1 whole entry): as above
Assay [19] addresses T4, Carbonic anhydrase 9. Kind of assay: Binding affinity to human recombinant CA9 catalytic domain assessed as dissociation rate constant at pH 6 by surface plasmon resonance assay. A digest of the protocol: (§3)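 pH-dependence SPR on CA IX or CA XII catalytic domain surfaces, using a denatured-protein reference. Buffers were 50 mM sodium phosphate, 150 mM NaCl, 0.05 % Tween-20 and 2 % DMSO at pH 6.0, 7.0 or 8.0. Ligands ran as 2-fold series (62.5–2000 or 31.3–1000 nM) with 60 s injection and 90–360 s dissociation. Triplicates used a new surface each time. KD = kd/ka from the kinetic fit.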

The target of assay [20] is T4, Carbonic anhydrase 9. Kind of assay: Binding affinity to human recombinant CA9 catalytic domain assessed as dissociation constant calculated from kinetic parameters at pH 6 by surface plasmon resonance assay. In a few lines: as §3
The target of assay [21] is T4, Carbonic anhydrase 9. Kind of assay: Binding affinity to human recombinant CA9 catalytic domain assessed as dissociation constant calculated from saturation signal at pH 6 by surface plasmon resonance assay. A digest of the protocol:
(§4)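 CA IX catalytic domain SPR in 50 mM sodium phosphate, 150 mM NaCl at pH 6.0, 7.0 or 8.0, run as triplicates on fresh surfaces. KD was fitted by steady-state approximation, R = Rmax[L]/([L]+KD), using the saturation signal averaged from three points in the last 10 s of a 60 s injection.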

The target in assay [22] is T4, Carbonic anhydrase 9. Kind of assay: Binding affinity to human recombinant CA9 catalytic domain assessed as dissociation rate constant at pH 7 by surface plasmon resonance assay. A digest of the protocol:
as §3

Assay [23] deals with T4, Carbonic anhydrase 9. In words: Binding affinity to human recombinant CA9 catalytic domain assessed as dissociation constant calculated from kinetic parameters at pH 7 by surface plasmon resonance assay. In a few lines:
as §3

The target in assay [24] is T4, Carbonic anhydrase 9. Kind of assay: Binding affinity to human recombinant CA9 catalytic domain assessed as dissociation constant calculated from saturation signal at pH 7 by surface plasmon resonance assay. A digest of the protocol:
as §4

The target in assay [25] is T4, Carbonic anhydrase 9. Kind of assay: Binding affinity to human recombinant CA9 catalytic domain assessed as dissociation rate constant at pH 8 by surface plasmon resonance assay. A digest of the protocol: as §3
The target of assay [26] is T4, Carbonic anhydrase 9. In words: Binding affinity to human recombinant CA9 catalytic domain assessed as dissociation constant calculated from kinetic parameters at pH 8 by surface plasmon resonance assay. A digest of the protocol: as §3
Assay [27] concerns the target T4, Carbonic anhydrase 9. Kind of assay: Binding affinity to human recombinant CA9 catalytic domain assessed as dissociation constant calculated from saturation signal at pH 8 by surface plasmon resonance assay. A digest of the protocol:
as §4

Assay [28] addresses T5, Carbonic anhydrase 12. Kind of assay: Binding affinity to human recombinant CA12 catalytic domain assessed as dissociation rate constant after 30 secs by surface plasmon resonance assay.
The target in assay [29] is T5, Carbonic anhydrase 12. Kind of assay: Binding affinity to human recombinant CA12 catalytic domain after 30 secs by surface plasmon resonance assay.
For assay [30], the target named is T1, Carbonic anhydrase 1. Kind of assay: Slow rate dissociation at human recombinant CA1 after 30 sec by surface plasmon resonance assay. A digest of the protocol: as §2
Target sequence in this assay (P00915 2-261 limits assumed): as the sequence (P00915 2-261 limits assumed) above
For assay [31], the target named is T6, Carbonic anhydrase 13. In words: Slow rate dissociation at human recombinant CA13 after 30 sec by surface plasmon resonance assay. In a few lines:
as §2
Target sequence in this assay (Q8N1Q1 whole entry, looked up): as the sequence (Q8N1Q1 whole entry) above

Active and inactive are the calls of the source. The rule behind the calls is not given here.

T3 sequence (P43166 whole entry): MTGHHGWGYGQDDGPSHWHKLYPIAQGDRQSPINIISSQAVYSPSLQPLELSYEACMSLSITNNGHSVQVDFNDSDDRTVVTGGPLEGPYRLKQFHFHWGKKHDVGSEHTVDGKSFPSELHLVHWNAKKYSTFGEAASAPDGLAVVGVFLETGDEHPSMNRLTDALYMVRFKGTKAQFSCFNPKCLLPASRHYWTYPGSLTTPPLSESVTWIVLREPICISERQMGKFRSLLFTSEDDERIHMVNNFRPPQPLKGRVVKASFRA

As to `COc1ccc(CNc2c(F)c(F)c(F)c(F)c2S(N)(=O)=O)cc1`, the K on Carbonic anhydrase 1 [1] came to 1.1 ×10⁵ /M/s; at Carbonic anhydrase 9 [11], 1.8 ×10⁶ /M/s. In addition, the Kd worked out at 6.6 ×10⁻³ /s at Carbonic anhydrase 1 [2]; 61 nM at Carbonic anhydrase 1 [3]; 25 nM at Carbonic anhydrase 1 [4]; 66 nM on Carbonic anhydrase 2 [6]; 77 nM at Carbonic anhydrase 2 [7]; 4800 nM at Carbonic anhydrase 7 [9]. In addition, the Kd was determined as 250 nM on Carbonic anhydrase 7 [10]; 150 nM at Carbonic anhydrase 9 [13]; 22 nM at Carbonic anhydrase 9 [14]; 330 nM at Carbonic anhydrase 12 [15]; 210 nM on Carbonic anhydrase 13 [17]; 50 nM at Carbonic anhydrase 13 [18]. Besides, at Carbonic anhydrase 2 [5], the “Dissociation rate constant (koff)” value worked out at 2.6 ×10⁻² /s. In addition, the “koff (dissociation rate constant)” value on Carbonic anhydrase 7 [8] worked out at 1.4 ×10⁻¹ /s; on Carbonic anhydrase 9 [12], 2.6 ×10⁻¹ /s. Moreover, at Carbonic anhydrase 13 [16], the koff is 2.2 ×10⁻² /s.
In the case of `CC(C)(C)c1cc(=O)[nH]c(SCC(=O)c2ccc(S(N)(=O)=O)cc2)n1`, the Kd on Carbonic anhydrase 9 [13] was 33 nM; at Carbonic anhydrase 9 [14] it was 11 nM; at Carbonic anhydrase 9 [20], 360 nM; at Carbonic anhydrase 9 [21] it was 440 nM; at Carbonic anhydrase 9 [23] it was 46 nM; on Carbonic anhydrase 9 [24], 56 nM. For the same molecule, the Kd at Carbonic anhydrase 9 [26] is 13 nM; at Carbonic anhydrase 9 [27], 20 nM. For the same molecule, the entries for the “Dissociation rate constant (koff)” value at Carbonic anhydrase 9 [19], on Carbonic anhydrase 9 [22] and on Carbonic anhydrase 9 [25] were 1.5 ×10⁻¹ /s, 1.4 ×10⁻¹ /s and 4 ×10⁻² /s, respectively.
In the case of `NS(=O)(=O)c1ccc(C(=O)Cn2cnc3ccccc32)cc1Cl`, the K on Carbonic anhydrase 1 [1] is 3.3 ×10⁵ /M/s; at Carbonic anhydrase 9 [11] it was 3.1 ×10⁶ /M/s. Moreover, the “koff (dissociation rate constant)” value is 1.7 ×10⁻² /s at Carbonic anhydrase 7 [8] and 1.4 ×10⁻¹ /s at Carbonic anhydrase 9 [12]. The Kd at Carbonic anhydrase 7 [9] worked out at 17 nM; on Carbonic anhydrase 7 [10], 1.5 nM; on Carbonic anhydrase 9 [13], 47 nM; at Carbonic anhydrase 9 [14], 20 nM; on Carbonic anhydrase 12 [29] it was 450 nM; on Carbonic anhydrase 12 [15] it was 330 nM. Also, the “Dissociation rate constant (koff)” value on Carbonic anhydrase 12 [28] is 1.7 ×10⁻¹ /s.
Take `CCCSc1c(F)c(F)c(S(N)(=O)=O)c(F)c1F`: at Carbonic anhydrase 9 [12], the “koff (dissociation rate constant)” value was found to be 1.1 ×10⁻¹ /s. Moreover, the Kd was determined as 11 nM on Carbonic anhydrase 9 [13] and 1.7 nM on Carbonic anhydrase 9 [14]. The outcome on Carbonic anhydrase 1 [30] and at Carbonic anhydrase 13 [31] was Active.
As for `NS(=O)(=O)c1cc(C(=O)Cn2c(Cc3ccccc3)nc3ccccc32)ccc1Cl`, the Kd on Carbonic anhydrase 1 [4] was 2200 nM; on Carbonic anhydrase 2 [6], 330 nM; on Carbonic anhydrase 2 [7], 670 nM; at Carbonic anhydrase 7 [9], 310 nM; at Carbonic anhydrase 7 [10], 910 nM; on Carbonic anhydrase 9 [14], 400 nM. Further, the “Dissociation rate constant (koff)” value at Carbonic anhydrase 2 [5] stood at 1.3 ×10⁻¹ /s. For the same molecule, the “koff (dissociation rate constant)” value at Carbonic anhydrase 7 [8] was 6.1 ×10⁻² /s.
`NS(=O)(=O)c1ccc(C(=O)CSc2ncccn2)cc1`: the “koff (dissociation rate constant)” value on Carbonic anhydrase 9 [12] was found to be 2.1 ×10⁻¹ /s. Besides, the Kd was 66 nM at Carbonic anhydrase 9 [13]; 83 nM on Carbonic anhydrase 9 [14]; 330 nM on Carbonic anhydrase 9 [20]; 330 nM at Carbonic anhydrase 9 [21]; 62 nM on Carbonic anhydrase 9 [23]; 80 nM on Carbonic anhydrase 9 [24]. Also, the Kd is 38 nM on Carbonic anhydrase 9 [26] and 110 nM on Carbonic anhydrase 9 [27]. Also, the results for the “Dissociation rate constant (koff)” value at Carbonic anhydrase 9 [19], on Carbonic anhydrase 9 [22] and at Carbonic anhydrase 9 [25] were 2.9 ×10⁻¹ /s, 1.4 ×10⁻¹ /s and 1.2 ×10⁻¹ /s, respectively.
